The values below come from paper PMC3372611 (Biochemical Pharmacology, 2012).

Residue numbers refer to the chain shown, from its start. “And” between values parts separate entries of the source, which are not always exact repeats. Equal entries are not always repeated.

Test [1] concerns the target T1, WT PMAT (Homo sapiens, UniProt Q7RTT9).
T1 sequence (Q7RTT9 1-530): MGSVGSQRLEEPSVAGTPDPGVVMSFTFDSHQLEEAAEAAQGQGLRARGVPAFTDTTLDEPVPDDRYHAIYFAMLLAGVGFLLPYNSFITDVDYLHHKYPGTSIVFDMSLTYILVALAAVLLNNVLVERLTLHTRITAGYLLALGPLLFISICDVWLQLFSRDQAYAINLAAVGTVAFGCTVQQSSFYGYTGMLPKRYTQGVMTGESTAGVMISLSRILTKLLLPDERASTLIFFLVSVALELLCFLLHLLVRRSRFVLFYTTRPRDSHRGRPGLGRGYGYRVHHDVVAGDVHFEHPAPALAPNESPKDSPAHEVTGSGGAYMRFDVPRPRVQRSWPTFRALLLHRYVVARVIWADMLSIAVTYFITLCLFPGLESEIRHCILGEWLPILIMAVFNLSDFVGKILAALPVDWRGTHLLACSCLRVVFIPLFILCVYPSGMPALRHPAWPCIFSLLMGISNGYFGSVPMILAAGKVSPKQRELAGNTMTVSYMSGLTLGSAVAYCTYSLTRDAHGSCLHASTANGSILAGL
The test can be described thus: Inhibition of [3H]MPP+ uptake in WT PMAT-transfected MDCK cells. The format is cell-based. In short, it runs like this: (§1)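 Stably transfected MDCK cells (YFP-tagged WT or I89M human PMAT) at confluence were exposed 1 min at 37°C in KRH buffer (pH 7.4) to [3H]MPP+ (1 μM) with or without test compound at various concentrations. Cells were washed in ice-cold KRH, counted by scintillation, and normalized to protein. IC50 came from fitting total uptake to a Hill-type equation with residual baseline. Wells in triplicate; three independent experiments on different passages; mean ± S.D.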

Test [2] concerns the target T2, PMAT I89M mutant (Homo sapiens, UniProt Q7RTT9, I89M).
T2 sequence (Q7RTT9 1-530 I89M): T1 sequence (Q7RTT9 1-530) with I89M
Kind of test: Inhibition of [3H]MPP+ uptake in I89M-transfected MDCK cells. The format is cell-based. In short, it runs like this: as §1

Test [3] concerns the target T2, PMAT I89M mutant. The test can be described thus: Concentration-dependent [3H]MPP+ uptake. The class given is cell-based. Particulars: MPP+ as substrate. In short, it runs like this:
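MDCK cells stably expressing YFP-tagged WT or I89M human PMAT (G418-selected, FACS-sorted) were grown 2–3 days to ~90–100% confluence. Cells were preincubated 15 min in KRH buffer (pH 7.4) at 37°C, then given various [3H]MPP+ concentrations for 1 min at 37°C. Uptake was read by scintillation and normalized to protein. Vector-cell uptake was subtracted, and Km and Vmax came from Michaelis-Menten nonlinear least-squares fits. Wells in triplicate; n=3 passages.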

Test [4] has as its target ENT1. The note with it: mammalian ENT1 proteins; cited from earlier work.
Test [5] concerns ENT2. The note with it: ENT2 transporters; cited from earlier work.

In general, IC50 refers to the midpoint of a concentration-inhibition curve. Read a high IC50 as weaker potency in that assay. Consider `COc1cc(C(=O)OCCCN2CCCN(CCCOC(=O)c3cc(OC)c(OC)c(OC)c3)CC2)cc(OC)c1OC` [Dilazep, dilazep], for which the figures for the IC50 in test [1] and in test [2] were 16.6 ± 2.1 µM and 6.6 ± 0.5 µM, respectively. Further, in test [2] (inhibition of MPP+ uptake), the “Increase in transporter sensitivity to inhibition, I89M vs WT PMAT” value was 2.5 fold and ~ 2.5 fold.

In the case of `OCCN(CCO)c1nc(N2CCCCC2)c2nc(N(CCO)CCO)nc(N3CCCCC3)c2n1` [Dipyridamole, dipyridamole], the IC50 in test [2] came to 4.6 ± 1.8 µM. Besides, the “Change in inhibition, I89M vs WT PMAT (in words)” value in test [2] (inhibition of MPP+ uptake) was “no significant changes”.

With `C[n+]1ccc(-c2ccccc2)cc1` [MPP^+, 1-methyl-4-phenylpyridinium], in test [3], the “Decrease in maximal transport velocity (Vmax), I89M vs WT PMAT” value is 2.7 fold and ~ 2.7 fold; the “Decrease in transport efficiency (Vmax/Km), I89M vs WT PMAT” value came out at 3.7 fold.

The term Kd denotes the equilibrium constant for the complex coming apart. For the compound `O=[N+]([O-])c1ccc(CSc2ncnc3c2ncn3[C@@H]2O[C@H](CO)[C@@H](O)[C@H]2O)cc1` [NBMPR, nitrobenzylmercaptopurine riboside], the “Change in inhibition, I89M vs WT PMAT (in words)” value in test [2] (inhibition of MPP+ uptake) is recorded as “no significant changes”. Besides, in test [4], the Kd is 0.001 to 0.01 µM. In addition, the “Concentration at which the transporter becomes sensitive” value in test [5] was over 10 µM.
